Zone of inhibition data for four compounds are collected here from ChEMBL document CHEMBL1275303, “Synthesis and antimicrobial activity of 2-substituted [4-(1,3,4-oxadiazol-2-yl methyl)] phthalazin-1(2H)-one derivatives” (2010).

In test [1] the test system is Nannizzia gypsea. Description: Antimicrobial activity against Microsporum gypseum at 50 ug/mL after 72 hrs by well plate method. The note with it: read-out: IZ. The test is classed as functional. An outline of the steps:
(§1)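 Antifungal well-plate assay on Sabouraud dextrose agar using a 72 h old broth culture of the fungal strain. Wells were filled with compound dissolved in DMSO (100 or 50), and the zone of inhibition around each well was measured. […] served as reference.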

For test [2], the system named is Chrysosporium keratinophilum. Kind of test: Antimicrobial activity against Chrysosporium keratinophilum at 50 ug/mL after 72 hrs by well plate method. Type of test: functional. To be noted: read-out: IZ. An outline of the steps: as §1
In test [3] the test system is Staphylococcus aureus. Description: Antimicrobial activity against Staphylococcus aureus at 50 ug/mL after 24 hrs by well plate method. Type of test: functional. To be noted: read-out: IZ. In short, it runs like this:
(§2)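 Agar well diffusion in nutrient agar. About 1 cm³ of a 24 h broth culture was placed in sterile dishes, and molten agar at 45 °C was poured over it and set. 6 mm wells were bored and filled with compound in DMSO (100 or 50). Plates were incubated 24 h at 37 °C, and the inhibition zone was read in mm. Duplicate runs, with standard deviation; amoxicillin as reference.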

The subject of test [4] is Aspergillus flavus. Description: Antimicrobial activity against Aspergillus flavus at 50 ug/mL after 72 hrs by well plate method. Type of test: functional. To be noted: read-out: IZ.
Test [5] concerns Candida albicans. Description: Antimicrobial activity against Candida albicans at 50 ug/mL after 72 hrs by well plate method. To be noted: read-out: IZ. The test is classed as functional. In short, it runs like this: as §1
The subject of test [6] is Candida albicans. Description: Antimicrobial activity against Candida albicans at 100 ug/mL after 72 hrs by well plate method. The note with it: read-out: IZ. Type of test: functional. An outline of the steps: as §1
In test [7] the test system is Aspergillus flavus. Kind of test: Antimicrobial activity against Aspergillus flavus at 100 ug/mL after 72 hrs by well plate method. The test is classed as functional. To be noted: read-out: IZ.
Test [8] concerns Bacillus subtilis. Kind of test: Antimicrobial activity against Bacillus subtilis at 50 ug/mL after 24 hrs by well plate method. The test is classed as functional. To be noted: read-out: IZ. In short, it runs like this:
as §2

Test [9] relates to Salmonella typhi. Description: Antimicrobial activity against Salmonella typhi at 100 ug/mL after 24 hrs by well plate method. The test is classed as functional, Salmonella enterica subsp. enterica serovar Typhi. To be noted: Salmonella enterica, read-out: IZ. In short, it runs like this: (§3)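 Agar well diffusion in nutrient agar: about 1 cm³ of a 24 h broth culture placed in a sterile dish, molten agar at 45 °C poured over it and allowed to set. 6 mm holes cut with a sterile cork borer and filled with compound solution in DMSO. Incubated 24 h at 37 °C; inhibition zone diameter read in mm. Run in duplicate, standard deviation calculated.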

In test [10] the test system is Escherichia coli. Kind of test: Antimicrobial activity against Escherichia coli at 100 ug/mL after 24 hrs by well plate method. Type of test: functional. To be noted: read-out: IZ. In short, it runs like this:
as §2

Test [11] deals with Staphylococcus aureus. Kind of test: Antimicrobial activity against Staphylococcus aureus at 100 ug/mL after 24 hrs by well plate method. Type of test: functional. To be noted: read-out: IZ. An outline of the steps:
as §2

Test [12] deals with Escherichia coli. Description: Antimicrobial activity against Escherichia coli at 50 ug/mL after 24 hrs by well plate method. The test is classed as functional. The note with it: read-out: IZ. In short, it runs like this: as §2
Test [13] deals with Bacillus subtilis. Kind of test: Antimicrobial activity against Bacillus subtilis at 100 ug/mL after 24 hrs by well plate method. The test is classed as functional. To be noted: read-out: IZ. An outline of the steps:
as §2

Test [14] concerns Nannizzia gypsea. Kind of test: Antimicrobial activity against Microsporum gypseum at 100 ug/mL after 72 hrs by well plate method. Type of test: functional. The note with it: read-out: IZ. In short, it runs like this: as §1
Test [15] has as its system Salmonella typhi. Kind of test: Antimicrobial activity against Salmonella typhi at 50 ug/mL after 24 hrs by well plate method. Type of test: functional, Salmonella enterica subsp. enterica serovar Typhi. To be noted: Salmonella enterica, read-out: IZ. An outline of the steps:
as §3

The subject of test [16] is Chrysosporium keratinophilum. Description: Antimicrobial activity against Chrysosporium keratinophilum at 100 ug/mL after 72 hrs by well plate method. The test is classed as functional. The note with it: read-out: IZ. In short, it runs like this: as §1

Consider `O=c1c2ccccc2c(Cc2nnc(-c3ccc(F)cc3)o2)nn1CCN1CCOCC1`, for which the zone of inhibition at 50 µg/mL stood at 4 mm in test [1]; 2.5 mm in test [2]; 0 mm in [3]; 2 mm in [4]; 2.5 mm in test [5]; 3 mm in test [8]. Also, the zone of inhibition at 50 µg/mL was found to be 0 mm in test [12] and 3.5 mm in test [15]. Moreover, the zone of inhibition at 100 µg/mL in test [6] was 5.5 mm; in test [7], 4 mm; in [9] it was 5 mm; in test [10], 2 mm; in [11], 1 mm; in [13] it was 6 mm. Also, the figures for the zone of inhibition at 100 µg/mL in test [14] and in test [16] were 7.5 mm and 5.5 mm, respectively.
With `O=c1c2ccccc2c(Cc2nnc(-c3ccc(Cl)cc3)o2)nn1CCN1CCOCC1`, the zone of inhibition at 50 µg/mL in test [1] came to 1 mm; in test [2], 0 mm; in test [3], 5 mm; in test [4] it was 0 mm; in [5], 1 mm; in test [8], 2 mm. The zone of inhibition at 50 µg/mL in test [12] and in [15] was 3 mm throughout. The zone of inhibition at 100 µg/mL in [6] was determined as 3.5 mm; in test [7], 1 mm; in test [9], 4.5 mm; in [10], 7 mm; in test [11] it was 8 mm; in test [13], 4 mm. For the same compound, the zone of inhibition at 100 µg/mL in test [14] came out at 3 mm; in [16], 1.5 mm.
As to `Cc1ccccc1-c1nnc(Cc2nn(CCN3CCOCC3)c(=O)c3ccccc23)o1`, the zone of inhibition at 50 µg/mL in test [1] turned out to be 1 mm; in test [2], 0 mm; in [3], 1.5 mm; in [4] it was 1.5 mm; in test [5], 0 mm; in [8] it was 2.5 mm. Further, the zone of inhibition at 50 µg/mL in test [12] and in test [15] was 2.5 mm each time. Further, the zone of inhibition at 100 µg/mL came out at 1.5 mm in [6]; 3 mm in [7]; 5 mm in test [9]; 5.5 mm in test [10]; 3.5 mm in [11]; 4.5 mm in [13]. Further, the zone of inhibition at 100 µg/mL in test [14] stood at 2 mm; in test [16], 2.5 mm.
Regarding `O=c1c2ccccc2c(Cc2nnc(-c3ccsc3)o2)nn1CCN1CCOCC1`, the zone of inhibition at 50 µg/mL in test [1] is 7.5 mm; in [2], 3.5 mm; in test [3], 3.5 mm; in test [4], 6.5 mm; in test [5], 4.5 mm; in test [8] it was 3 mm. Also, the zone of inhibition at 50 µg/mL in test [12] came out at 3.5 mm; in [15], 4.5 mm. The zone of inhibition at 100 µg/mL was 7.5 mm in [6]; 9.5 mm in test [7]; 7.5 mm in test [9]; 8.5 mm in test [10]; 5 mm in test [11]; 6 mm in test [13]. Besides, the zone of inhibition at 100 µg/mL in test [14] was determined as 10.5 mm; in test [16] it was 6.5 mm.
